Data from ChEMBL document CHEMBL1125438, “Synthesis and anti-HIV activity of 4'-azido- and 4'-methoxynucleosides” (J Med Chem, 1992).
Several values for one entry are separate records, joined by “and”; a condition that tells them apart may be missing. Identical values can stand only once.

Tested on: not listed separately
Assay: Selectivity index is defined as CC25(A3.01 cells) / IC50(A3.01 cells); selectivity Index = CC25/IC50
Type: functional
Conditions: not given
Summary of the method: (§1)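 Selectivity index = CC25/IC50 within each line (A3.01, H9 or PBL). CC25 came from visual grading of mock-infected cells after 7 days. IC50 came from reverse transcriptase activity in infected-cell supernatants after 7 days, with medium and compound changed on day 4.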

SMILES	Selectivity index
CO[C@]1(CO)O[C@@H](n2cnc3c(O)nc(N)nc32)C[C@@H]1O	220

Tested on: MT2
Assay: In vitro Cytotoxic concentration which destroyed HIV-1 LAV infected MT-2 cells completely
Type: functional, Homo sapiens
Conditions: not given
Summary of the method: (§2)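 MT-2 cells were mock-infected for 3 h at 37 °C in 5% CO2, then washed. Compound was added as serial dilutions (3-fold; AZT 5-fold) and incubated 4 days. Cytotoxicity was counted by trypan blue dye exclusion on a hemocytometer. […] Single determination.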

SMILES	CC100 [µM]
Cc1cn([C@H]2C[C@H](O)[C@](CO)(N=[N+]=[N-])O2)c(=O)[nH]c1=O	>500
Cc1cn([C@H]2C[C@H](N=[N+]=[N-])[C@@H](CO)O2)c(=O)[nH]c1=O [ZIDOVUDINE]	>500

Tested on: MT2
Assay: In vitro Cytotoxic concentration which reduced G 910-6p2 (post-AZT) infected MT-2 cells by 50 percent
Type: functional, cell-based
Conditions: Homo sapiens
Summary of the method: (§3)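 MT-2 cells were infected for 3 h at 37 °C in 5% CO2 with HIV-1 LAV or with clinical isolates G762-3, H112-2 (pre-AZT) or G691-2, G910-6p2 (post-AZT), then washed. Serial compound dilutions (3-fold; AZT 5-fold) followed, with 4-day incubation. Virus was measured as p24 core antigen by kit. IC50 = 50% reduction versus control cultures. Single determination.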

SMILES	IC50 [µM]
Cc1cn([C@H]2C[C@H](O)[C@](CO)(N=[N+]=[N-])O2)c(=O)[nH]c1=O	0.52
Cc1cn([C@H]2C[C@H](N=[N+]=[N-])[C@@H](CO)O2)c(=O)[nH]c1=O [ZIDOVUDINE]	31

Tested on: not listed separately
Assay: (§4) In vitro Cytotoxic concentration which destroyed HIV-1 LAV infected peripheral blood lymphocytes (PBL) completely
Type: functional
Conditions: not given
Summary of the method: (§5)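 Toxicity was read on mock-infected A3.01, H9 or PBL cells handled alongside the infected ones (3 h mock infection, wash). Compounds were 3-fold serially diluted (AZT 5-fold). Incubation lasted 7 days, with medium and compound changed on day 4. Cytotoxicity was graded by eye from cell morphology and death. […] Single determination.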

SMILES	CC100 [µM]
Cc1cn([C@H]2C[C@H](N=[N+]=[N-])[C@@H](CO)O2)c(=O)[nH]c1=O [ZIDOVUDINE]	>500

Tested on: not listed separately
Assay: In vitro Cytotoxic concentration in mock-infected A3.01 cells - 100% toxicity.
Type: functional, Homo sapiens
Conditions: not given
Summary of the method: as §5

SMILES	CC100
Cc1cn([C@H]2C[C@H](O)[C@](CO)(N=[N+]=[N-])O2)c(=O)[nH]c1=O	200 µM and >200 µM
CO[C@]1(CO)O[C@@H](n2cnc3c(N)ncnc32)C[C@@H]1O	>1000 µM
[N-]=[N+]=N[C@]1(CO)O[C@@H](n2cnc3c(N)ncnc32)C[C@@H]1O	>50 µM
CO[C@]1(CO)O[C@@H](n2cc(C)c(=O)[nH]c2=O)C[C@@H]1O	>200 µM
Cc1cn([C@H]2C[C@H](N=[N+]=[N-])[C@@H](CO)O2)c(=O)[nH]c1=O [ZIDOVUDINE]	3300 µM
[N-]=[N+]=N[C@]1(CO)O[C@@H](n2ccc(=O)[nH]c2=O)C[C@@H]1O	>200 µM
[N-]=[N+]=N[C@]1(CO)O[C@@H](N2C=NC3C(=O)N=CN=C32)C[C@@H]1O (some centres undefined)	200 µM
COC1(CO)OC(n2cc(C)c(=O)[nH]c2=O)CC1F (centres undefined)	>400 µM

Tested on: MT2
Assay: In vitro Cytotoxic concentration which reduced H 112-2(pre-AZT) infected MT-2 cells by 50 percent
Type: functional, cell-based
Conditions: Homo sapiens
Summary of the method: as §3

SMILES	IC50 [nM]
Cc1cn([C@H]2C[C@H](O)[C@](CO)(N=[N+]=[N-])O2)c(=O)[nH]c1=O	400
Cc1cn([C@H]2C[C@H](N=[N+]=[N-])[C@@H](CO)O2)c(=O)[nH]c1=O [ZIDOVUDINE]	200

Tested on: H9
Assay: In vitro Cytotoxic concentration which reduced HIV-1 LAV infected H9 cells by 50 percent
Type: functional, cell-based
Conditions: Homo sapiens
Summary of the method: (§6)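 Cells (A3.01, H9 or PBL) infected with HIV-1 LAV for 3 h at 37 °C in 5% CO2, then washed free of unadsorbed virus. Test compounds were serially diluted 3-fold and AZT 5-fold. Cultures ran 7 days, with medium and compound renewed on day 4. Reverse transcriptase activity in supernatants gave virus levels. IC50 = concentration cutting virus by 50% versus control cultures. Single determination.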

SMILES	IC50 [nM]
Cc1cn([C@H]2C[C@H](O)[C@](CO)(N=[N+]=[N-])O2)c(=O)[nH]c1=O	400
Cc1cn([C@H]2C[C@H](N=[N+]=[N-])[C@@H](CO)O2)c(=O)[nH]c1=O [ZIDOVUDINE]	30

Tested on: not listed separately
Assay: In vitro cytotoxic concentration for mock-infected cells at which complete destruction of cells was observed
Type: functional
Conditions: not given
Summary of the method: as §5

SMILES	CC100 [µM]
CO[C@]1(CO)O[C@@H](n2cnc3c(O)nc(N)nc32)C[C@@H]1O	67

Tested on: not listed separately
Assay: In vitro Cytotoxic concentration in mock-infected A3.01 cells.
Type: functional, Homo sapiens
Conditions: not given
Summary of the method: as §5

SMILES	CC25 [µM]
CO[C@]1(CO)O[C@@H](n2cnc3c(N)ncnc32)C[C@@H]1O	1000
[N-]=[N+]=N[C@]1(CO)O[C@@H](n2cnc3c(N)ncnc32)C[C@@H]1O	50
CO[C@]1(CO)O[C@@H](n2cc(C)c(=O)[nH]c2=O)C[C@@H]1O	>200
Cc1cn([C@H]2C[C@H](N=[N+]=[N-])[C@@H](CO)O2)c(=O)[nH]c1=O [ZIDOVUDINE]	825
[N-]=[N+]=N[C@]1(CO)O[C@@H](n2ccc(=O)[nH]c2=O)C[C@@H]1O	200
[N-]=[N+]=N[C@]1(CO)O[C@@H](N2C=NC3C(=O)N=CN=C32)C[C@@H]1O (some centres undefined)	<22
COC1(CO)OC(n2cc(C)c(=O)[nH]c2=O)CC1F (centres undefined)	400

Tested on: not listed separately
Assay: In vitro Cytotoxic concentration which reduced HIV-1 LAV infected peripheral blood lymphocytes by 50 percent
Type: functional
Conditions: not given
Summary of the method: as §6

SMILES	IC50 [nM]
Cc1cn([C@H]2C[C@H](O)[C@](CO)(N=[N+]=[N-])O2)c(=O)[nH]c1=O	20
Cc1cn([C@H]2C[C@H](N=[N+]=[N-])[C@@H](CO)O2)c(=O)[nH]c1=O [ZIDOVUDINE]	80

Tested on: MT2
Assay: In vitro Cytotoxic concentration which reduced G 691-2(post-AZT) infected MT-2 cells by 50 percent
Type: functional, cell-based
Conditions: Homo sapiens
Summary of the method: as §3

SMILES	IC50 [µM]
Cc1cn([C@H]2C[C@H](O)[C@](CO)(N=[N+]=[N-])O2)c(=O)[nH]c1=O	0.34
Cc1cn([C@H]2C[C@H](N=[N+]=[N-])[C@@H](CO)O2)c(=O)[nH]c1=O [ZIDOVUDINE]	10

Tested on: H9
Assay: In vitro Cytotoxic concentration which destroyed HIV-1 LAV infected H9 cells completely
Type: functional, Homo sapiens
Conditions: not given
Summary of the method: as §5

SMILES	CC100 [µM]
Cc1cn([C@H]2C[C@H](O)[C@](CO)(N=[N+]=[N-])O2)c(=O)[nH]c1=O	667
Cc1cn([C@H]2C[C@H](N=[N+]=[N-])[C@@H](CO)O2)c(=O)[nH]c1=O [ZIDOVUDINE]	1200

Tested on: not listed separately
Assay: In vitro cytotoxic concentration for mock-infected CD4+ T cells at which 25% cells were destroyed
Type: functional, T-cell
Conditions: not given
Summary of the method: as §5

SMILES	CC25 [µM]
CO[C@]1(CO)O[C@@H](n2cnc3c(O)nc(N)nc32)C[C@@H]1O	22

Tested on: not listed separately
Assay: Selectivity index is defined as CC25(H9 cells) / […]
Type: functional
Conditions: not given
Summary of the method: as §1

SMILES	Selectivity index
Cc1cn([C@H]2C[C@H](O)[C@](CO)(N=[N+]=[N-])O2)c(=O)[nH]c1=O	625

Tested on: MT2
Assay: as §4
Type: functional, Homo sapiens
Conditions: not given
Summary of the method: as §5

SMILES	CC100 [µM]
Cc1cn([C@H]2C[C@H](O)[C@](CO)(N=[N+]=[N-])O2)c(=O)[nH]c1=O	>200

Tested on: not listed separately
Assay: Selectivity index is defined as CC25(MT2 cells) / […]
Type: functional
Conditions: not given
Summary of the method: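 Selectivity index = CC25/IC50 in MT-2 cells. CC25 came from trypan blue exclusion on mock-infected cells after 4 days. IC50 came from the 50% reduction in p24 antigen in HIV-1 LAV-infected cultures after 4 days.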

SMILES	Selectivity index
Cc1cn([C@H]2C[C@H](O)[C@](CO)(N=[N+]=[N-])O2)c(=O)[nH]c1=O	140

Tested on: not listed separately
Assay: Selectivity index is defined as CC25(PBLcells) / […]
Type: functional
Conditions: not given
Summary of the method: as §1

SMILES	Selectivity index
Cc1cn([C@H]2C[C@H](O)[C@](CO)(N=[N+]=[N-])O2)c(=O)[nH]c1=O	125

Tested on: MT2
Assay: In vitro Cytotoxic concentration which reduced HIV-1 LAV infected MT-2 cells by 50 percent
Type: functional, cell-based
Conditions: Homo sapiens
Summary of the method: as §3

SMILES	IC50 [nM]
Cc1cn([C@H]2C[C@H](O)[C@](CO)(N=[N+]=[N-])O2)c(=O)[nH]c1=O	400
Cc1cn([C@H]2C[C@H](N=[N+]=[N-])[C@@H](CO)O2)c(=O)[nH]c1=O [ZIDOVUDINE]	160

Tested on: MT2
Assay: In vitro Cytotoxic concentration which reduced HIV-1 LAV infected MT-2 cells by 25 percent
Type: functional, Homo sapiens
Conditions: not given
Summary of the method: as §2

SMILES	CC25 [µM]
Cc1cn([C@H]2C[C@H](O)[C@](CO)(N=[N+]=[N-])O2)c(=O)[nH]c1=O	56
Cc1cn([C@H]2C[C@H](N=[N+]=[N-])[C@@H](CO)O2)c(=O)[nH]c1=O [ZIDOVUDINE]	56

Tested on: MT2
Assay: In vitro Cytotoxic concentration which reduced G 762-3(pre-AZT) infected MT-2 cells by 50 percent
Type: functional, cell-based
Conditions: Homo sapiens
Summary of the method: as §3

SMILES	IC50 [nM]
Cc1cn([C@H]2C[C@H](O)[C@](CO)(N=[N+]=[N-])O2)c(=O)[nH]c1=O	430
Cc1cn([C@H]2C[C@H](N=[N+]=[N-])[C@@H](CO)O2)c(=O)[nH]c1=O [ZIDOVUDINE]	220

Tested on: not listed separately
Assay: Selectivity index is defined as CC25(A3.01 cells) / IC50(A3.01 cells)
Type: functional
Conditions: not given
Summary of the method: as §1

SMILES	Selectivity index
Cc1cn([C@H]2C[C@H](O)[C@](CO)(N=[N+]=[N-])O2)c(=O)[nH]c1=O	800
CO[C@]1(CO)O[C@@H](n2cnc3c(N)ncnc32)C[C@@H]1O	64.5
[N-]=[N+]=N[C@]1(CO)O[C@@H](n2cnc3c(N)ncnc32)C[C@@H]1O	385
CO[C@]1(CO)O[C@@H](n2cc(C)c(=O)[nH]c2=O)C[C@@H]1O	>23.6
[N-]=[N+]=N[C@]1(CO)O[C@@H](n2ccc(=O)[nH]c2=O)C[C@@H]1O	250
[N-]=[N+]=N[C@]1(CO)O[C@@H](N2C=NC3C(=O)N=CN=C32)C[C@@H]1O (some centres undefined)	<34
COC1(CO)OC(n2cc(C)c(=O)[nH]c2=O)CC1F (centres undefined)	125

Tested on: H9
Assay: In vitro Cytotoxic concentration which reduced HIV-1 LAV infected H9 cells by 25 percent
Type: functional, Homo sapiens
Conditions: not given
Summary of the method: as §5

SMILES	CC25 [µM]
Cc1cn([C@H]2C[C@H](O)[C@](CO)(N=[N+]=[N-])O2)c(=O)[nH]c1=O	25
Cc1cn([C@H]2C[C@H](N=[N+]=[N-])[C@@H](CO)O2)c(=O)[nH]c1=O [ZIDOVUDINE]	44

Tested on: not listed separately
Assay: In vitro Cytotoxic concentration which reduced HIV-1 LAV infected peripheral blood lymphocytes (PBL) by 25 percent
Type: functional
Conditions: not given
Summary of the method: as §5

SMILES	CC25 [µM]
Cc1cn([C@H]2C[C@H](O)[C@](CO)(N=[N+]=[N-])O2)c(=O)[nH]c1=O	2.5
Cc1cn([C@H]2C[C@H](N=[N+]=[N-])[C@@H](CO)O2)c(=O)[nH]c1=O [ZIDOVUDINE]	4
